UCH37 inh – human UCH37 deubiquitinating enzyme inhibition | hit rate 0.33% among 330,000 | Q9Y5K5 | purified proteasome/UCH37, Ub-AMC cleavage fluorescence | inhibition, % (no concentration beside the values);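 active means mean inhibition over replicate wells above about 20%, limit read from the data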
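Test system – human UCH37 enzyme supplied as purified proteasome complex · Incubation – 30 min preincubation with enzyme, 25 min cleavage at room temperature · Detection – AMC fluorescence from Ub-AMC cleavage, excitation 355 nm, emission 460 nm · Benchmarks – no-proteasome wells (full inhibition) and compound-free wells (no inhibition)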
PLCb3 inh – blocks human PLC-beta3 enzyme activity. Q01970. Purified PLC-beta3, fluorogenic substrate, fluorescence. inhibition, % at 12.2 µM. hit rate 0.18% among 370,000. AID 720704; in the data active means inhibition above about 11%
PLCg1 inh – PLC-gamma1 (human) inhibition, primary screen. P19174. purified PLC-gamma1, fluorogenic substrate, fluorescence. inhibition, % at 12.2 µM. hit rate 0.84% among 370,000. AID 720700; in the data active means inhibition above about 9.5%
Rpn11 block – blocks the human proteasome subunit Rpn11; human 26S proteasome, Ub4-pepOG fluorescence polarization; 20S core pre-blocked with epoxomicin; inhibition, % at 20 µM; hit rate 0.59% among 360,000; AID 588493;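 active means inhibition at 20 µM, scaled to each plate's controls, above about 33%, limit read from the data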
UCH37 confirm – UCH37 Ub-AMC cleavage inhibition, confirmed; shares compounds with UCH37 inh; Proteasome-bound UCH37, Ub-AMC cleavage fluorescence; inhibition, % at 20 µM; hit rate 27% among 480;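 active means average inhibition over replicates above about 50%, so the earlier screening hit is confirmed, limit read from the data; inactive means the rest, counted as false positives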;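 further: based on cleavage rate fitted by regression over a 30 min kinetic read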
Numbers stand for hits; - = inactive; . = not tested or not shown; ! = repeats disagree. In the library only some 1.7% were active in any assay of this set; here they are far more common.

SMILES	UCH37 inh	PLCb3 inh	PLCg1 inh	Rpn11 block	UCH37 confirm
CCOC(=O)c1ccc(C=NO)[n+](Cc2ccccc2)c1	-	.	.	.	.
CC(C)(C)OC(=O)NCc1ccc(CNC(=O)c2[nH]cnc2C(=O)NC2CCN(C(=O)OC(C)(C)C)CC2)cc1	39.4	.	.	-	-
COc1ccc(C(C)=NNS(C)(=O)=O)c(OC)c1	-	.	.	.	.
O=C(NCCc1c[nH]c2ccccc12)C(=O)NCC1OCCCN1S(=O)(=O)c1ccc(F)cc1 (stereo not drawn)	-	-	-	-	.
CN(C)c1nc(Oc2ccc(C=NO)cc2)nc(N(C)C)n1	-	.	.	.	.
O=C1C2C3CCCC3=C3CCCC3C2C(=O)N1c1cccc(Cl)c1 (stereo not drawn)	-	-	-	-	.
CC(=NNC(=O)Cn1nc(C)c([N+](=O)[O-])c1C)c1ccc(Cl)s1	-	.	.	.	.
O=C(O)CN1C(=O)/C(=C\c2ccccc2OCc2ccc(Cl)cc2Cl)SC1=S	26.2	-	-	-	54.2
O=C(COC(=O)c1ccc([N+](=O)[O-])s1)NCc1ccc(F)cc1	65.0	-	-	-	-
Cn1c(=O)c2c(nc(NN=Cc3ccncc3)n2Cc2ccccc2)n(C)c1=O	-	.	.	.	.
S=C(Nc1ccc(Nc2ccccc2)cc1)Nc1ccccn1	46.1	-	-	-	-
COc1ccc(S(=O)(=O)N2CCCC(C(=O)NCc3ccc(F)cc3)C2)cc1 (stereo not drawn)	-	-	-	-	.
CSc1nc(Oc2ccc(Cl)cc2)c2sccc2n1	36.1	-	-	-	-
O=C1NNC(c2ccccc2)=N/C1=C\c1ccccc1Cl	33.9	-	-	-	74.0
O=c1[nH]c(Nc2ccccc2)cc2cc(Br)ccc12	43.7	-	-	-	-
CC1=NN(c2ccccc2)C(=O)/C1=C/C=C/c1ccccc1	-	-	-	-	.
C=C(C)C1CCC(C)=C1CC(C)(C)C=Nn1cnnc1 (stereo not drawn)	42.0	.	.	.	58.2
Cc1cccc(N2C(=O)N3[C@@H]4c5ccccc5OC[C@@H]4[C@@H](c4ccccc4)[C@]3(C)C2=O)c1	-	.	.	-	.
O=[N+]([O-])c1ccc(Oc2ccc(C=NO)cc2)nc1	-	.	.	.	.
CCOC(=O)c1c(C)oc2c1C(=O)c1ccccc1C2=O	27.8	-	-	-	-
CCC(=O)N(C1=C(NC(C)C)C(=O)c2ccccc2C1=O)C(C)C	46.4	-	-	-	-
COCCNC(=S)NN=Cc1ccc2c(c1)OCCO2	-	.	.	.	.
c1ccc(C[C@H]2CNCCN2CCCCC2CCCCC2)cc1	35.9	-	-	-	-
COc1cc(/C=C2/C(C)=C(C#N)c3nc(N)c(C#N)c(C)c32)ccc1OCC(=O)O	.	-	-	.	.
COc1ccc(-c2ccc(CCC(=O)O)n2CC(C)C)cc1	-	-	-	-	.
SMILES	UCH37 inh	PLCb3 inh	PLCg1 inh	Rpn11 block	UCH37 confirm
CCCNC1=C(N(C(C)=O)c2cccc(F)c2)C(=O)c2ccccc2C1=O	-	-	-	-	.
CCCNC(=O)C(Cc1cccc(C#N)c1)NC(=O)c1ccc(C#N)cc1 (stereo not drawn)	-	-	-	-	.
COc1ccc(N(CC(=O)NN=Cc2cc3ccc(OC)cc3nc2Cl)S(=O)(=O)c2ccccc2)cc1	-	.	.	.	.
Cc1oc2c(c1C(=O)O)C(=O)c1ccccc1C2=O	49.0	-	-	-	-
COc1cc(OC)c2c(c1)C(=O)c1cc(OC)cc(OC)c1C2=O	43.0	-	-	-	-
CN(C)Cc1c(C(=O)NN=Cc2ccccc2OCc2c(F)cccc2Cl)nnn1-c1nonc1N	-	.	.	.	.
O=C1C(Nc2ccc(O)cc2)=CC(=NS(=O)(=O)c2cccs2)c2ccccc21	75.4	.	.	.	-
O=C(NN=Cc1ccoc1)c1ccco1	-	.	.	.	.
Cc1oc2c(c1C(=O)c1ccccc1)C(=O)C(=O)c1ccccc1-2	49.2	-	-	-	-
COc1ccc(C(=O)c2c(C(F)(F)F)oc3c2C(=O)c2ccccc2C3=O)cc1OC	-	-	-	-	.
Cc1c(C=NO)sc2ccccc12	-	.	.	.	.
CCCCCCCCCCCCCCCC[n+]1cccc(C(=O)N(CC)CC)c1	58.2!	-	-	65.9!	65.8
CCCOc1ccc(C2=CC(=O)C[C@H](c3ccc(OC)cc3)C2)cc1	35.6	-	-	-	-
CC(=NNc1nncc2ccccc12)c1ccc(O)cc1	-	.	.	.	.
N#Cc1c(N2CCCC2)nc(N)c2c(N)nc(N3CCCC3)cc12	31.2	-	-	-	-
CC(=O)Nc1ccc(C=NNC(=O)c2cc(-c3ccco3)nc3ccccc23)cc1	-	.	.	.	.
C(=NNc1nc(N2CCCCC2)nc(N2CCCCC2)n1)c1c[nH]c2ccccc12	38.4	.	.	.	-
O=C1CN(C(=O)COC(=O)c2ccc([N+](=O)[O-])s2)c2ccccc2N1	75.6	.	.	-	-
O=C(CNS(=O)(=O)c1ccccc1)NN=Cc1ccncc1	-	.	.	.	.
Cc1ccc(C(=O)NN=Cc2cc(Br)c(Br)o2)cn1	27.8	.	.	.	-
CC(=O)C(C(C)=O)C1(O)C(=O)c2ccccc2C1=O	70.1	-	-	-	78.1
O=C1Nc2c(Cl)cc(Cl)cc2C1=O	62.2	-	-	-	74.6
CC(=NOC(=O)c1ccccc1)c1c(C)nc2cc(C)ccn12	-	.	.	.	.
NC(=O)c1ccc(C(=O)NN=Cc2cccc(Oc3ccccc3)c2)cc1	-	.	.	.	.
CCCCCc1ccc(OCCC[n+]2ccccc2)c(CCCCC)c1	29.8	-	-	-	-
SMILES	UCH37 inh	PLCb3 inh	PLCg1 inh	Rpn11 block	UCH37 confirm
CC(C)(C)OC(=O)NCc1ccccc1/C=C/S(=O)(=O)NC1CCCC1	.	-	-	.	.
Cc1ccc(C)c(-n2nnnc2SCC(=O)NCCC2=CCCCC2)c1	59.3	-	-	-	-
Cc1ccc(C=NNC(=O)c2cc3c(ccc4ccccc43)o2)cc1[N+](=O)[O-]	-	.	.	.	.
C1CCc2nc3c(nc2C1)CCCC3	-	-	-	-	.
CCCCCc1ccc(OCCOCCn2c[n+](C)c3ccccc32)c(CCCCC)c1	33.3	.	.	-	57.0
CCCCCCCCCCCCCCCCn1cc[n+](CC(C)=O)c1	84.5	.	.	-	96.3
C=CCN1C=CC(=C/C=C(/C#N)C(=O)OCC)C=C1	32.2	-	-	.	-
Cc1ccc(N(C(=O)CCC(=O)Nc2cc(C)on2)C(C(=O)NC2CCCC2)c2ccccc2)cc1 (stereo not drawn)	-	-	-	-	.
CC(C)C1N=C(c2ccc3c(c2)OCO3)CC(c2ccccc2O)N1 (stereo not drawn)	-	-	-	-	.
Cc1ccc(Cl)cc1NC1=C/C(=N\S(=O)(=O)c2cccs2)c2ccccc2C1=O	42.5	-	-	-	-
COc1ccc([N+](=O)[O-])cc1NC(=O)c1ccc(CN(c2ccc(C)c(C)c2)S(C)(=O)=O)cc1	46.8	-	-	-	-
COc1ccc(NC(=S)NN=Cc2cccn2Cc2ccc(F)cc2)cc1	-	.	.	.	.
CC(C)CNC(=O)COc1cccc(C(=O)NCc2ccccc2)c1	35.8	-	-	-	-
O=C1C=C(N2CCCCC2)c2ccccc2C1=O	90.4	-	-	-	146.6
O=C1C2C3CCCC3=C3CCCC3C2C(=O)N1c1ccc(Cl)cc1 (stereo not drawn)	63.1	-	-	-	75.0
N#Cc1ccc(C=NNC(=O)c2ccccc2F)cc1	-	.	.	.	.
COC(=O)C/C=C/[C@@H](C)[C@@H](C=NOC[C@H]1O[C@H](c2ccccc2)C=C[C@@H]1Oc1ccc(OC)cc1)OC	-	.	.	.	.
CC(=NNC(=O)c1cccc(F)c1)c1ccc(Br)s1	-	.	.	.	.

Source: PubChem BioAssay
